Reference: ChEMBL document CHEMBL5034020, “Self-Masked Aldehyde Inhibitors: A Novel Strategy for Inhibiting Cysteine Proteases” (J Med Chem, 2021)
pEC50, pKi: −log10 of the molar value. Activity calls are given as the source filed them. The calls are words filed in the database; no cut-off is given here. Residues, ends and D or L forms follow the SMILES beside them. *: point of attachment. Cbz = O=C(OCc1ccccc1)*

What was measured:
Trypanosoma cruzi = assay: Antitrypanosomal activity against Trypanosoma cruzi infected in mouse C2C12 cells incubated for 2 days by DAPI staining based microscopic analysis; format: functional, organism-based; conditions: C2C12, 48 h
Method in brief: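 Inhibitor added as 3-fold serial dilutions, top 40 μM (typically 0.02–40 μM), 2 days at 37 °C. Fixed with 2% PFA in PBS, stained with 5 μg/mL DAPI for >30 min in the dark, then imaged to count parasites and host cells.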

[1] = test system: Trypanosoma brucei brucei; assay: Antitrypanosomal activity against bloodstream form of Trypanosoma brucei brucei measured after 3 to 4 days by Z2 coulter counter based analysis; format: functional, organism-based
Method in brief: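 Bloodstream-form T. b. brucei SM427 grown at 37 °C in HM1–9 with 10% FBS and penicillin–streptomycin, seeded at ~1×10⁶ cells. Inhibitor at 0.5–20 μM final (DMSO <1%). Cultures diluted daily to stay in log phase, with inhibitor re-added each time. Cells counted with a Coulter counter.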

C2C12 = assay: Cytotoxicity against mouse C2C12 cells assessed as reduction in cell viability at up to 40 uM; format: cell-based
[2] = target: Cruzipain (Trypanosoma cruzi) (UniProt P25779); assay: Reversible inhibition of Trypanosoma cruzi cruzain using Cbz-Phe-Arg-AMC as substrate assessed as enzyme recovery at 10 fold >apparent Ki preincubated for 2 hrs followed by 100-fold dilution in presence of substrate by rapid dilution assay relative to control; set-up: scale not given: the % may be the effect or the level left
Cruzipain (Trypanosoma cruzi), sequence (P25779 123-467 limits assumed): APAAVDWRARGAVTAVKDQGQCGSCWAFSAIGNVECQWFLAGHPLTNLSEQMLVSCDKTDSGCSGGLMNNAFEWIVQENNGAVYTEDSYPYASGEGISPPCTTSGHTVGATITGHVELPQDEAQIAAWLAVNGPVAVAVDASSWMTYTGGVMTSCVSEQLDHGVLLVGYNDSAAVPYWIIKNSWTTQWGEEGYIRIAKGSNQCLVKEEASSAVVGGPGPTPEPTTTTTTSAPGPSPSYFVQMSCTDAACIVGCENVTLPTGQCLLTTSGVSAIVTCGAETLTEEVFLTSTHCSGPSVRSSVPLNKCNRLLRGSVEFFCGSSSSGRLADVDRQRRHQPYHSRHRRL

[3] = target: Cruzipain (Trypanosoma cruzi) (UniProt P25779); assay: Reversible inhibition of Trypanosoma cruzi cruzain using Cbz-Phe-Arg-AMC as substrate at 0.1 times apparent Ki preincubated for 2 hrs followed by 100-fold dilution in presence of substrate by rapid dilution assay relative to control
Cruzipain = Cruzipain (Trypanosoma cruzi, UniProt P25779); assay: Time dependent inhibition of Trypanosoma cruzi cruzain using Cbz-Phe-Arg-AMC as substrate assessed as inhibition constant for EI complex measured for 0.5 to 1 hr by fluorescence based analysis
Cruzipain, sequence (P25779 whole entry): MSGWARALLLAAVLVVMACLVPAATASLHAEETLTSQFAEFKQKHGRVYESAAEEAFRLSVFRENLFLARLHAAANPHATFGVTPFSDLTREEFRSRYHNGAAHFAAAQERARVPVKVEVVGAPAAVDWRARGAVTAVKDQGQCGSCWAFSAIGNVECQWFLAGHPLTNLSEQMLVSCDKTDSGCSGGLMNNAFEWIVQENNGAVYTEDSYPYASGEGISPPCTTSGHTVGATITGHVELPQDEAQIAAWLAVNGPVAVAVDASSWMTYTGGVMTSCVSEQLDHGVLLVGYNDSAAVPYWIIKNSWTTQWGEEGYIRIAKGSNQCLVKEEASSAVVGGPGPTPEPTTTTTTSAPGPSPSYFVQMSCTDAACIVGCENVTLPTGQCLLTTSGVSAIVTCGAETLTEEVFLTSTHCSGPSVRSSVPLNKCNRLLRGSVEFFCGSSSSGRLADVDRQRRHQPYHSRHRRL

[4] = target: Cruzipain (Trypanosoma cruzi) (UniProt P25779); assay: Binding affinity to Trypanosoma cruzi cruzain assessed as formation of enzyme-inhibitor adducts by measuring mass changes by mass spectrometric analysis
[5] = Stability of the compound in buffer at pH 7.5 assessed as conversion to N-((2S)-1-((3S)-2-hydroxychroman-3-ylamino)-1-oxo-3-phenylpropan-2-yl)-4-methylpiperazine-1-carboxamide by measuring half life by LC-MS analysis; format: physicochemical
[6] = Chemical stability of the compound in NMR buffer in absence of DTT assessed as phenylhydrazone formation at 0.2 mM incubated for 2 hrs in presence of 1 M phenyl hydrazine by UV absorbance based analysis; format: physicochemical; conditions: 200 µM
Method in brief: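 0.2 mM compound treated with 1 mM phenylhydrazine final (added from a 1 M stock) in NMR buffer lacking DTT, with a DMSO control. Phenylhydrazone formation followed continuously by UV absorbance at 282 nm for 2 h.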

[7] = target: Cruzipain (Trypanosoma cruzi) (UniProt P25779); assay: Binding affinity to Trypanosoma cruzi cruzain assessed as covalent bond formation between compound and Cys25 residue by 2D HSQC NMR spectroscopy analysis
Method in brief: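 ¹³C-labelled lactol diluted from a 10 mM DMSO-d6 stock into NMR buffer. Control at 0.6 mM; sample at 0.4 mM with 0.44 mM freshly SEC-purified cruzain. ¹H-¹³C HSQC recorded at 800 MHz and 25 °C, with a spectrum acquired after 1 h with enzyme.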

[8] = target: Cruzipain (Trypanosoma cruzi) (UniProt P25779); assay: Reversible inhibition of Trypanosoma cruzi cruzain using Cbz-Phe-Arg-AMC as substrate assessed as enzyme recovery preincubated for 2 hrs followed by 100-fold dilution in presence of substrate by rapid dilution assay
[9] = target: Cruzipain (Trypanosoma cruzi) (UniProt P25779); assay: Time dependent inhibition of Trypanosoma cruzi cruzain using Cbz-Phe-Arg-AMC as substrate measured after >= 20 mins; conditions: time min >=20, TDE = time-dependent effect
Method in brief: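 Started by adding cruzain to 0.2 nM. Fluorescence (ex 360 / em 460 nm) followed for 20–60 min.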

Cytochrome P450 2D6 = Cytochrome P450 2D6 (Homo sapiens, UniProt P10635); assay: Metabolic stability of the compound assessed as CYP2D6 (unknown origin)-mediated conversion to N-((2S)-1-((3S)-2-hydroxychroman-3-ylamino)-1-oxo-3-phenylpropan-2-yl)-4-methylpiperazine-1-carboxamide measured up to 4 hrs in presence of NADPH-regenerating system; format: ADME
Cytochrome P450 2D6, sequence (P10635 whole entry): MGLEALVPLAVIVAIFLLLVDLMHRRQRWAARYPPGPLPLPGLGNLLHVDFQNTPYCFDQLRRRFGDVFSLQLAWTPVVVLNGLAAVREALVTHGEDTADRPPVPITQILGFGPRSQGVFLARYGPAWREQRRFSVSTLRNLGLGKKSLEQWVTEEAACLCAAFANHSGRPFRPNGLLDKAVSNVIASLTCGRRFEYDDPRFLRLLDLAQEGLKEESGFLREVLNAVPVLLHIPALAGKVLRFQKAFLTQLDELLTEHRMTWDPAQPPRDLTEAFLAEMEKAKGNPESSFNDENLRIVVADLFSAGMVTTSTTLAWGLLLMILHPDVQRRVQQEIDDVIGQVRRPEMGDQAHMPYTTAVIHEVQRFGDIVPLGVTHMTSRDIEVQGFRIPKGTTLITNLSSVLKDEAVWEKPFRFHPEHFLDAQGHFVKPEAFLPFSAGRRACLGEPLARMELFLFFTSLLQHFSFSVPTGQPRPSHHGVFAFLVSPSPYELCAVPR

Cytochrome P450 2C9 = Cytochrome P450 2C9 (Homo sapiens, UniProt P11712); assay: Metabolic stability of the compound assessed as CYP2C9 (unknown origin)-mediated conversion to N-((2S)-1-((3S)-2-hydroxychroman-3-ylamino)-1-oxo-3-phenylpropan-2-yl)-4-methylpiperazine-1-carboxamide measured up to 4 hrs in presence of NADPH-regenerating system; format: ADME
Cytochrome P450 2C9, sequence (P11712 whole entry): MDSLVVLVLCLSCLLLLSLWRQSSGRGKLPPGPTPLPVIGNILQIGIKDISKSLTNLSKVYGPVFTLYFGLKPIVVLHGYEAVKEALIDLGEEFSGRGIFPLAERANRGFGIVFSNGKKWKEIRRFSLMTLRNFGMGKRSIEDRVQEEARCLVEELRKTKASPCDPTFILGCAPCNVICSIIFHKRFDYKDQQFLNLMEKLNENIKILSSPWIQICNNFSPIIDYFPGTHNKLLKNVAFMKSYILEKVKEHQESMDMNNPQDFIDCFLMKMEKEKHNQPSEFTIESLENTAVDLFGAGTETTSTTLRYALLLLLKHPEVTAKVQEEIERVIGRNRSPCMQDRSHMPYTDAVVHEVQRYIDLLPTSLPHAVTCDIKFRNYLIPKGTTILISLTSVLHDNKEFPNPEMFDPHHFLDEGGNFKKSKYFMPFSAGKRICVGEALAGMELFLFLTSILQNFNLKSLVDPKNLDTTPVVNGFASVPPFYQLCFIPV

Cytochrome P450 3A4 = Cytochrome P450 3A4 (Homo sapiens, UniProt P08684); assay: Metabolic stability of the compound assessed as CYP3A4 (unknown origin)-mediated conversion to N-((2S)-1-((3S)-2-hydroxychroman-3-ylamino)-1-oxo-3-phenylpropan-2-yl)-4-methylpiperazine-1-carboxamide measured up to 4 hrs in presence of NADPH-regenerating system; format: ADME
Cytochrome P450 3A4, sequence (P08684 whole entry): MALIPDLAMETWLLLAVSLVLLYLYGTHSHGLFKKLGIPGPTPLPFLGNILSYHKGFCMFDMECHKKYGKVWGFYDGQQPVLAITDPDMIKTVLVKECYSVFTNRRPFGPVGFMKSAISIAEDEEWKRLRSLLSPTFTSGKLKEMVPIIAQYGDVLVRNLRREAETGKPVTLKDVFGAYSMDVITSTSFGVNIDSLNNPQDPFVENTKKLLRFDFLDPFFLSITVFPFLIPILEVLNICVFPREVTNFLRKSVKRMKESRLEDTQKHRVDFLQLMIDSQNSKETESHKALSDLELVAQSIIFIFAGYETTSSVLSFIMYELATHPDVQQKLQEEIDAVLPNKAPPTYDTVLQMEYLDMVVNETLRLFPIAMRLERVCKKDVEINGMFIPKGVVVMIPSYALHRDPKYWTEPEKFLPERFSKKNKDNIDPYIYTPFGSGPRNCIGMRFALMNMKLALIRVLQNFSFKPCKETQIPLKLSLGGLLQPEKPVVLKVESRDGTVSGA

SARS-CoV-2 = assay: Antiviral activity against SARS-CoV-2 infected in human A549 cells transfected with ACE2 assessed as virus-induced cytopathic effect incubated for 4 days by microscopic analysis; format: functional, organism-based; conditions: Severe acute respiratory syndrome coronavirus 2, A549, 96 h
[10] = Inhibition of SARS-CoV-2 3CLpro using ACC-SAVLQSGFRK(DNP)-NH2 as substrate assessed as inhibition constant measured for 0.5 to 1 hr by fluorescence based analysis; set-up: species or system Severe acute respiratory syndrome coronavirus 2
Procathepsin L = Procathepsin L (Homo sapiens, UniProt P07711); assay: Inhibition of human Cathepsin L
Procathepsin L, sequence (P07711 whole entry): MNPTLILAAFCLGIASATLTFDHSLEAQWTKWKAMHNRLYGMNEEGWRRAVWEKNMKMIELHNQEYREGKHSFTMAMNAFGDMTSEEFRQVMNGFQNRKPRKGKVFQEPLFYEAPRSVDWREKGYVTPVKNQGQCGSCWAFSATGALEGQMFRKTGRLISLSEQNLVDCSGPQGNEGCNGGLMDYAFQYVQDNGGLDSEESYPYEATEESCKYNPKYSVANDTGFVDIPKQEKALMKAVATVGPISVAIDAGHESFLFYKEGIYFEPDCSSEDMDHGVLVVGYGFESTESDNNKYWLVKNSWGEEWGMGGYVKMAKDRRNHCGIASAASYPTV

[11] = target: Cruzipain (Trypanosoma cruzi) (UniProt P25779); assay: Time dependent inhibition of Trypanosoma cruzi cruzain using Cbz-Phe-Arg-AMC as substrate assessed as association rate constant for EI complex measured over 30 mins
[12] = Selectivity index, ratio of EC50 for antitrypanosomal activity against bloodstream form of Trypanosoma brucei brucei measured after 3 to 4 days by Z2 coulter counter based analysis to Ki for time dependent inhibition of Trypanosoma cruzi cruzain using Cbz-Phe-Arg-AMC as substrate assessed as inhibition constant for EI complex measured for 0.5 to 1 hr by fluorescence based analysis; format: toxicity
Liver carboxylesterase = target: T1, Liver carboxylesterase (Sus scrofa, UniProt Q29550); assay: Stability of the compound in buffer at pH 7.5 assessed as porcine esterase-mediated compound degradation measured over 3 hrs by LC-MS analysis; format: ADME; conditions: pig, read-out: Drug degradation
T1 sequence (Q29550 whole entry): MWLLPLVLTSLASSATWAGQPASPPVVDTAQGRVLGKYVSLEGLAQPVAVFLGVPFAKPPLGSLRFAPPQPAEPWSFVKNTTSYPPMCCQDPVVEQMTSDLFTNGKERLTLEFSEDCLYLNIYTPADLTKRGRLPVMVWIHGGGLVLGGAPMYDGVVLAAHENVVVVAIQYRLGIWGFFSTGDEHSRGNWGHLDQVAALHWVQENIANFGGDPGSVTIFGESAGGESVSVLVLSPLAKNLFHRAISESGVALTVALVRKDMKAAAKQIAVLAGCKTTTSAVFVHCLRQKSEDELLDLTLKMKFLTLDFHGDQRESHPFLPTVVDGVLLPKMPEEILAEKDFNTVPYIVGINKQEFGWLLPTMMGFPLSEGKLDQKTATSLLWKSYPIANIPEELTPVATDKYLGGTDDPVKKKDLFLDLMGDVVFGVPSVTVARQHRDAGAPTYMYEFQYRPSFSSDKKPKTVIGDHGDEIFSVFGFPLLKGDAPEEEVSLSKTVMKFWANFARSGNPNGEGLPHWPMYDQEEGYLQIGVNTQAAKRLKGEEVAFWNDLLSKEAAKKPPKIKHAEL
Method in brief: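 Prodrugs at 2 mM in cruzain assay buffer (pH 7.5, 10% DMSO) with porcine liver esterase at 40 U/mL, shaken at 37 °C. Controls without esterase and buffer only. Aliquots taken at 0–300 min and quenched with MeCN, then the supernatant analysed by HPLC–MS with detection at 270 nm.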

SMILES	pEC50 (Trypanosoma cruzi)	pEC50 [1]	Activity (C2C12)	Activity [2] [%]	inhibition [3] [%]	pKi (Cruzipain)	further results
COC(=O)c1ccc2c(c1)C[C@H](NC(=O)[C@H](Cc1ccccc1)NC(=O)OCc1ccccc1)C(O)O2 (stereo partly specified)	5.46	5.40	Non-Toxic	91	9	7.74	–
O=C(N[C@@H](Cc1ccccc1)C(=O)N[C@H]1Cc2cc(F)ccc2OC1O)OCc1ccccc1 (stereo partly specified)	5.46	5.57	Non-Toxic	91	9	7.32	Activity [4]: Active
CCC(=O)OC1Oc2ccccc2C[C@@H]1NC(=O)[C@H](Cc1ccccc1)NC(=O)N1CCN(C)CC1 (stereo partly specified)	–	5.51	Non-Toxic	–	–	< 5.30	t1/2 [5]: 24 min
O=C(CN[C@@H](Cc1ccccc1)C(=O)N[C@H](CO)Cc1ccccc1O)OCc1ccccc1	–	–	–	–	–	< 5.00	–
CN1CCN(C(=O)N[C@@H](Cc2ccccc2)C(=O)N[C@H]2Cc3ccccc3OC2O)CC1 (stereo partly specified)	< 4.70	6.22	Non-Toxic	–	–	7.33	Stability [6]: Stable; Activity [7]: Active; Activity [8]: inactive; Activity [4]: Active; inhibition [9]: Tde
CCOC1Oc2ccccc2C[C@@H]1NC(=O)[C@H](Cc1ccccc1)NC(=O)N1CCN(C)CC1 (stereo partly specified)	–	4.92	Non-Toxic	–	–	< 5.30	Stability (Cytochrome P450 2D6): Stable; Stability (Cytochrome P450 2C9): Stable; Stability (Cytochrome P450 3A4): Stable
COc1ccc2c(c1)C[C@H](NC(=O)[C@H](Cc1ccccc1)NC(=O)OCc1ccccc1)C(O)O2 (stereo partly specified)	–	5.59	Non-Toxic	91	9	6.46	–
CC(C)[C@H](NC(=O)OCc1ccccc1)C(=O)N[C@@H](CC1CCCCC1)C(=O)N[C@H](C=O)Cc1ccc[nH]c1=O	–	–	–	–	–	–	pEC50 (SARS-CoV-2): 5.30; pKi [10]: 8.05; pKi (Procathepsin L): 7.28
Cc1ccc2c(c1)C[C@H](NC(=O)[C@H](Cc1ccccc1)NC(=O)OCc1ccccc1)C(O)O2 (stereo partly specified)	5.24	6.30	Non-Toxic	91	9	–	Activity [4]: Active
O=C(N[C@@H](Cc1ccccc1)C(=O)N[C@H]1Cc2ccccc2OC1O)OCc1ccccc1 (stereo partly specified)	5.54	5.17	Non-Toxic	91	9	7.31	Activity [4]: Active
O=C(Cn1ccnc1[N+](=O)[O-])NCc1ccccc1 [BENZNIDAZOLE]	5.40	–	–	–	–	–	–
CN1CCN(C(=O)N[C@@H](Cc2ccccc2)C(=O)N[C@H](C=O)CCc2ccccc2)CC1	–	–	–	–	–	–	Stability [6]: Unstable; Activity [8]: inactive; inhibition [9]: Tde
CC(C)C(=O)OC1Oc2ccccc2C[C@@H]1NC(=O)[C@H](Cc1ccccc1)NC(=O)N1CCN(C)CC1 (stereo partly specified)	5.00	5.40	Non-Toxic	–	–	< 5.30	t1/2 [5]: 16 min
CC(C)OC1Oc2ccccc2C[C@@H]1NC(=O)[C@H](Cc1ccccc1)NC(=O)N1CCN(C)CC1 (stereo partly specified)	–	4.85	Non-Toxic	–	–	< 5.30	Stability (Cytochrome P450 2D6): Stable; Stability (Cytochrome P450 2C9): Stable; Stability (Cytochrome P450 3A4): Stable
O=C(N[C@@H](Cc1ccccc1)C(=O)N[C@H]1Cc2cc(Cl)ccc2OC1O)OCc1ccccc1 (stereo partly specified)	–	5.24	Non-Toxic	91	9	7.13	–
COc1ccccc1C[C@@H](C=O)NC(=O)[C@H](Cc1ccccc1)NCC(=O)OCc1ccccc1	–	–	–	–	–	7.66	–
CN1CCN(C(=O)N[C@@H](Cc2ccccc2)C(=O)N[C@H](/C=C/S(=O)(=O)c2ccccc2)CCc2ccccc2)CC1 [K-777]	7.40	–	Toxic	–	–	–	–
O=C[C@H](Cc1ccccc1)NC(=O)[C@H](Cc1ccccc1)NC(=O)OCc1ccccc1 (Cbz-Phe-Phe-aldehyde)	6.30	5.48	Toxic	–	–	9.36	Ka [11]: 7.6 10^-4/s; Activity [8]: inactive; Ratio [12]: 7500
CN1CCN(C(=O)N[C@@H](Cc2ccccc2)C(=O)N[C@@H]2Cc3ccccc3C[C@H]2O)CC1 (mixture of isomers)	–	–	–	–	–	< 4.00	–
CC(=O)OC1Oc2ccccc2C[C@@H]1NC(=O)[C@H](Cc1ccccc1)NC(=O)N1CCN(C)CC1 (stereo partly specified)	4.89	5.43	Non-Toxic	–	–	6.00	t1/2 [5]: 48 min; metabolised at 3 h (Liver carboxylesterase): 10%
